Laboratory results reported in ChEMBL document CHEMBL1123566, “Synthesis and cardiac electrophysiological activity of 2- and 3-[(substituted phenyl)alkyl]quinuclidines. Structure-activity relationships” (1987).
Where “and” joins values, the source holds several entries; their conditions need not be identical. Identical values can stand only once.

What was measured:
[1] = species on record: Canis familiaris; test: In vitro electrophysiological evaluation in canine cardiac ventricular muscle reported as % change for the functional refractory period (FRP) concentration range of 0.1-100 uM; design: species or system Canis lupus familiaris, Muscle tissue
Method in brief: (§1)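 Canine right ventricle and papillary muscle strips in oxygenated Tyrode's solution, fitted with stimulating and recording electrodes. The extra-stimulus conduction-interval method was adapted for in vitro use. FRP and CT were read from a conduction-interval curve before and after various compound concentrations, and expressed as percent change from control. Compounds were taken from 10 mM deionized-water stock into Tyrode's. Each strip was used once as its own control.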

[2] = species on record: Canis familiaris; test: In vitro electrophysiological evaluation in canine cardiac ventricular muscle reported as % change for conduction time(CT) at 0.1-100 uM concentration range; Minimal (<IO%increase or a decrease in CT); assay type: functional, Canis lupus familiaris, Muscle tissue
[3] = species on record: Canis familiaris; test: (§2) In vitro electrophysiological evaluation in canine cardiac Purkinje fibres reported as % change for action potential duration at 0.1-100 uM concentration range; assay type: functional, Canis lupus familiaris, Purkinje fiber
Method in brief: (§3)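 Canine cardiac Purkinje fibres, intracellular microelectrode recording, paced at a basic cycle length of 1 s. APD95 and Vmax read simultaneously. Compound: 10 mM stock in deionized water, diluted into Tyrode's solution, tested over the stated concentration range. Each fibre used once as its own control. Result is % change from control, given at 10 µM or as the maximum with its concentration. M = <10% decrease or an increase in Vmax.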

[4] = species on record: Canis familiaris; test: In vitro electrophysiological evaluation in canine cardiac ventricular muscle reported as maximum % change for functional refractory period (FRP) at 0.1-100 uM concentration range; design: species or system Canis lupus familiaris, Muscle tissue
[5] = species on record: Canis familiaris; test: In vitro electrophysiological evaluation in canine cardiac ventricular muscle reported as maximum % change for conduction time(CT) at 0.1-100 uM concentration range; assay type: functional, Canis lupus familiaris, Muscle tissue; method in brief: as §1
[6] = species on record: Canis familiaris; test: In vitro electrophysiological evaluation in canine cardiac ventricular muscle reported as maximum % change for conduction time(CT) at 0.1-30 uM concentration range; Minimal (<IO%increase or a decrease in CT); assay type: functional, Canis lupus familiaris, Muscle tissue; method in brief: as §1
[7] = species on record: Canis familiaris; test: In vitro electrophysiological activity in canine cardiac Purkinje fibres given as maximum % change for action potential duration at 10 uM concentration; assay type: functional, Canis lupus familiaris, Purkinje fiber
Method in brief: (§4)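 Canine cardiac Purkinje fibres, intracellular recording at 1 s basic cycle length, over cumulative concentration ranges. Compound 10 mM stock in deionized water diluted into Tyrode's. Each fibre used once as its own control. Value is the maximum % change from control in APD at 95% repolarization, with the concentration where it occurred; both values given if a biphasic response (>20% reversal) occurred.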

[8] = species on record: Canis familiaris; test: In vitro electrophysiological activity in canine cardiac Purkinje fibres given as maximum % change for action potential duration at 0.1-100 uM concentration; assay type: functional, Canis lupus familiaris, Purkinje fiber; method in brief: as §4
[9] = species on record: Canis familiaris; test: In vitro electrophysiological evaluation in canine cardiac ventricular muscle reported as % change for conduction time(CT) at 0.1-30 uM concentration range; Minimal (<IO%increase or a decrease in CT); assay type: functional, Canis lupus familiaris, Muscle tissue
[10] = species on record: Canis familiaris; test: In vitro electrophysiological evaluation in canine cardiac ventricular muscle reported as maximum % change for functional refractory period (FRP) at 0.1-30 uM concentration range; design: species or system Canis lupus familiaris, Muscle tissue; method in brief: as §1
[11] = species on record: Canis familiaris; test: In vitro electrophysiological activity in canine cardiac Purkinje fibres given as maximum % change for action potential duration at 100 uM concentration; assay type: functional, Canis lupus familiaris, Purkinje fiber; method in brief: as §4
[12] = species on record: Canis familiaris; test: In vitro electrophysiological evaluation in canine cardiac Purkinje fibres reported as percent change Vmax concentration range of 0.1-100 uM; Minimal (<IO%increase or a decrease in CT); assay type: functional; details: Canis lupus familiaris; Purkinje fiber; method in brief: as §3
[13] = species on record: Canis familiaris; test: as §2; assay type: functional, Canis lupus familiaris, Purkinje fiber; method in brief: as §3; remark: listed apart in the source
[14] = species on record: Canis familiaris; test: In vitro electrophysiological evaluation in canine cardiac ventricular muscle reported as maximum % change for conduction time(CT) at 0.1-30 uM concentration range; assay type: functional, Canis lupus familiaris, Muscle tissue; method in brief: as §1
[15] = species on record: Canis familiaris; test: In vitro electrophysiological evaluation in canine cardiac ventricular muscle reported as % change for the functional refractory period (FRP) concentration range of 0.1-30 uM; design: species or system Canis lupus familiaris, Muscle tissue; method in brief: as §1
[16] = species on record: Canis familiaris; test: In vitro electrophysiological evaluation in canine cardiac Purkinje fibres reported as percent change Vmax concentration range of 0.1-100 uM; assay type: functional; details: Canis lupus familiaris; Purkinje fiber; method in brief: as §3

Question: For `CCCCCCC[N+]12CCC(CC1)C(=O)C2CCCc1ccc(Cl)cc1.O=P([O-])(O)O` (stereo unspecified), which FRP [1] is on record?
Answer: Its FRP is 5%.

Question: And the CT [2]?
Answer: The CT was less than 10%.

Question: And the APD95 [3]?
Answer: Its APD95 is 38% and 69% and 35%.

Question: What about the FRP [4] of the same molecule?
Answer: Its FRP is 10%.

Question: What about the CT [5] of the same molecule?
Answer: Its CT is 31%.

Question: What about the CT [6] of the same molecule?
Answer: The CT was less than 10%.

Question: And the APD95 [7]?
Answer: Its APD95 is 38% and 69% and 35%.

Question: And the APD95 [8]?
Answer: Its APD95 is 9%.

Question: And the CT [9]?
Answer: The CT was less than 10%.

Question: And the FRP [10]?
Answer: Its FRP is 29% and 27%.

Question: What about the APD95 [11] of the same molecule?
Answer: Its APD95 is 13% and 12% and 9%.

Question: What about the Vmax [12] of the same molecule?
Answer: The Vmax was less than 10%.

Question: What about the APD95 [13] of the same molecule?
Answer: Its APD95 is 9%.

Question: What about the CT [14] of the same molecule?
Answer: Its CT is 17%.

Question: And the FRP [15]?
Answer: The FRP was 26% and 22%.

Question: And the Vmax [16]?
Answer: The Vmax was -18% and -15%.
